Assay results: ChEMBL document CHEMBL3232894, “Discovery of AMG 925, a FLT3 and CDK4 dual kinase inhibitor with preferential affinity for the activated state of FLT3” (J Med Chem, 2014)
The source made the active and inactive calls. The calls are words filed in the database; no cut-off is given here.

Assays:
[1] = biological target: Cyclin-dependent kinase 1/cyclin B1 (Homo sapiens, UniProt P06493); assay: Inhibition of CDK1/cyclin B (unknown origin) using histone H1 as substrate after 60 mins by scintillation counting analysis in presence of [r-33P]ATP; type: protein-complex assay
MOLM-13 [2] = assay: Antiproliferative activity against human MOLM13 cells harboring FLT3 ITD mutant assessed as incorporation of [3H]thymidine into DNA after 72 hrs by beta-plate counting analysis; type: functional, cell-based
[3] = Antiproliferative activity against Rb-negative human MDA-MB-436 cells assessed as incorporation of [3H]thymidine into DNA after 72 hrs by beta-plate counting analysis; type: functional
[4] = Clearance in iv dosed rat; type: ADME, organism-based; settings: in vivo
Method in brief: (§1)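 Intravenous and oral (gavage, solution) PK in rat, dog and cynomolgus monkey. The rat vehicle for both routes was water/acetate/tween at pH 4, 96/3/1 (v/v/v). Dog and monkey iv doses used 40% PG aqueous solution at pH 2, and their oral doses used 20% captisol aqueous solution.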

[5] = biological target: T1, Receptor-type tyrosine-protein kinase FLT3 (Homo sapiens, UniProt P36888); assay: Binding affinity to wild type FLT3 (unknown origin)
T1 sequence (P36888 whole entry): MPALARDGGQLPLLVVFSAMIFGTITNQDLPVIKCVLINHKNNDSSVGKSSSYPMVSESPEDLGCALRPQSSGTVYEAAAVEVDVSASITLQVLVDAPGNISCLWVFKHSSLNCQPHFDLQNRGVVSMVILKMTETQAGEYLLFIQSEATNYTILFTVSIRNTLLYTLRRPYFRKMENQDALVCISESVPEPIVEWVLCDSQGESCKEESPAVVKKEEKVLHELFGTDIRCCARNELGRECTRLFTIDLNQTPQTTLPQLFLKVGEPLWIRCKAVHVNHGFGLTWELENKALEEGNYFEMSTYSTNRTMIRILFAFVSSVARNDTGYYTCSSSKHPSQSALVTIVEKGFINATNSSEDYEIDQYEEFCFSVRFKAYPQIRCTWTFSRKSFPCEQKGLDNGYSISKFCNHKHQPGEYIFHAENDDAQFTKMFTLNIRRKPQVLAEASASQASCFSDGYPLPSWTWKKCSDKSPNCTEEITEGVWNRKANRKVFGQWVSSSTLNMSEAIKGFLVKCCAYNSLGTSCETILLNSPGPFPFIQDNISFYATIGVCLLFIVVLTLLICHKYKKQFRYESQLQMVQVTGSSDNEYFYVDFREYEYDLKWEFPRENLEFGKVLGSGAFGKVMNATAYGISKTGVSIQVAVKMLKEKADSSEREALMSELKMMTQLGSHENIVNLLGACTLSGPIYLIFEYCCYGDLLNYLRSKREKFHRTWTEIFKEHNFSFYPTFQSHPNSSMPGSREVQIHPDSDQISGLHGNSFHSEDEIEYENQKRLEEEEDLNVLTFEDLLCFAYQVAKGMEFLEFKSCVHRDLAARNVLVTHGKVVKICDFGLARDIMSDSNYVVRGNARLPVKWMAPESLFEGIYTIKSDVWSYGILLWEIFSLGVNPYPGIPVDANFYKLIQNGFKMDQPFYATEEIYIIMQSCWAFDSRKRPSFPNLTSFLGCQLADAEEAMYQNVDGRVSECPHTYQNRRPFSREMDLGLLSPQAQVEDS

[6] = biological target: Receptor-type tyrosine-protein kinase FLT3 (Homo sapiens, UniProt P36888, D835Y); assay: Binding affinity to FLT3 D835Y mutant (unknown origin)
[7] = biological target: Receptor-type tyrosine-protein kinase FLT3 (Homo sapiens, UniProt P36888, K663Q); assay: Binding affinity to FLT3 K663Q mutant (unknown origin)
[8] = biological target: Receptor-type tyrosine-protein kinase FLT3 (Homo sapiens, UniProt P36888, N841I); assay: Binding affinity to FLT3 N841I mutant (unknown origin)
U-937 [9] = assay: Antiproliferative activity against human U937 cells assessed as incorporation of [3H]thymidine into DNA after 72 hrs by beta-plate counting analysis
U-937 [10] = assay: Induction of apoptosis in human U937 cells harboring wild type FLT3 at 1 uM after 48 hrs by Annexin V/Sytox Green staining based flow cytometry; type: functional
Method in brief: (§2)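 MOLM13, sorafenib-resistant MOLM13 and U937 cells were each exposed to compound at 1 μM for 48 h. Cells were then stained with Annexin V/Sytox Green and analysed by flow cytometry. Readout is apoptotic cells as a percentage of all cells analysed.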

MOLM-13 [11] = assay: Induction of apoptosis in sorafenib-resistant human MOLM13 cells harboring FLT3 ITD+D835Y mutant at 1 uM after 48 hrs by Annexin V/Sytox Green staining based flow cytometry; type: functional; method in brief: as §2
MOLM-13 [12] = assay: Antiproliferative activity against human MOLM13 cells harboring FLT3 ITD mutant assessed as incorporation of [3H]thymidine into DNA after […] by beta-plate counting analysis; type: functional, cell-based
[13] = Volume of distribution at steady state in iv dosed dog; type: ADME, organism-based, Canis lupus familiaris; settings: in vivo, read-out: Vdss; method in brief: as §1
[14] = Elimination half-life in iv dosed dog; type: ADME, organism-based, Canis lupus familiaris; settings: in vivo, read-out: beta t1/2 (converted); method in brief: as §1
[15] = Oral bioavailability in dog; type: ADME, organism-based, Canis lupus familiaris; settings: in vivo; method in brief: as §1
[16] = Volume of distribution at steady state in iv dosed cynomolgus monkey; type: ADME, organism-based, Macaca fascicularis; settings: in vivo, read-out: Vdss; method in brief: as §1
[17] = Oral bioavailability in cynomolgus monkey; type: ADME, organism-based, Macaca fascicularis; settings: in vivo; method in brief: as §1
MOLM-13 [18] = assay: Antitumor activity against human MOLM13 cells xenografted in CrTac:NCR-Foxn1nu (NCR) nude mouse assessed as tumor growth inhibition at 150 mg/kg, po administered qd for 8 days; type: functional; settings: MOLM-13, 192 h, read-out: TGI
Method in brief: (§3)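 Oral dosing once daily, day 5 to day 13, in NCR nude mice bearing established subcutaneous human MOLM13 AML xenografts, at 25, 50, 75 and 150 mg/kg against a vehicle group. Tumor growth inhibition read on day 14. AUC comes from terminal PK on plasma collected after the final dose.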

[19] = AUC in po dosed CrTac:NCR-Foxn1nu (NCR) nude mouse xenografted with human MOLM13 cells administered qd for 8 days; type: ADME, organism-based, MOLM-13; settings: in vivo; method in brief: as §3
Tumour = assay: Decrease in Rb phosphorylation at Ser780 in tumor of CrTac:NCR-Foxn1nu (NCR) nude mouse xenografted with human MOLM13 cells at 50 to 150 mg/kg, po after 3 to 24 hrs; type: functional, organism-based; settings: Neoplasm, MOLM-13
Method in brief: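 MOLM13 tumor-bearing mice received a single oral dose of 50, 75 or 150 mg/kg. Tumors were harvested at 3, 6 and 24 h, and lysates were assayed for pSTAT5 and pRb. Unbound plasma levels were measured at the same time points. Results are mean ± SEM, n = 3 per group and n = 6 for vehicle.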

Mus musculus = assay: Toxicity in po dosed CrTac:NCR-Foxn1nu (NCR) nude mouse xenografted with human MOLM13 cells administered qd for 8 days; type: organism-based, MOLM-13; settings: in vivo, 192 h
Method in brief: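 Body weight tracked throughout the 8-day once-daily oral study in NCR nude mice carrying MOLM13 xenografts. Doses were 25, 50, 75 and 150 mg/kg, with a vehicle control.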

COLO 205 = assay: Antiproliferative activity against Rb-positive human COLO205 cells assessed as incorporation of [14C]thymidine into DNA after 72 hrs by beta-plate counting analysis

Sequence of Cyclin-dependent kinase 1/cyclin B1 (P06493 whole entry): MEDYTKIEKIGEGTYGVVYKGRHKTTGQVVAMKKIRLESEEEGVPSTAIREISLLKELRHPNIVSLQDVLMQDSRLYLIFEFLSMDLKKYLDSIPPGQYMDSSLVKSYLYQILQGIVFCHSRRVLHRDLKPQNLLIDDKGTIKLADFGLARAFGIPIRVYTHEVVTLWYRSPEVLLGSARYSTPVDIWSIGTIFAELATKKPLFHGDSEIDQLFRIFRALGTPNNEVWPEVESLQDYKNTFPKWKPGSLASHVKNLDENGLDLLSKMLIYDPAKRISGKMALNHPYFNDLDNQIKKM
Sequence of Cyclin-dependent kinase 1/cyclin B1 (P14635 whole entry, further chain): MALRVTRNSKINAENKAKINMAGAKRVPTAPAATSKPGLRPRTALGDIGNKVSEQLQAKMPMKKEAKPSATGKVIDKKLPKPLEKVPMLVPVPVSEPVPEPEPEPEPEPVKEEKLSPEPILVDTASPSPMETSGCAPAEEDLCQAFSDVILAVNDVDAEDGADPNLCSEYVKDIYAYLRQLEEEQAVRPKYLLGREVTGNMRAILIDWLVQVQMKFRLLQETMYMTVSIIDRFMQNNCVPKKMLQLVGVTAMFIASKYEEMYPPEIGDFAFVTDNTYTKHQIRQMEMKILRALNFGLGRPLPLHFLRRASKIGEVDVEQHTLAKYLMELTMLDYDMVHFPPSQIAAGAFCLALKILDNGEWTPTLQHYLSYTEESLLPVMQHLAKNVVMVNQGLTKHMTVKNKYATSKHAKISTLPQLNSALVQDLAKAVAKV

- IC50 [1]: 2220 nM
- IC50 (MOLM-13 [2]): 19 nM
- clearance [4]: 6.5 mL/min/kg
- Kd [5]: 4 nM
- Kd [6]: 1 nM
- Kd [7]: 4 nM
- Kd [8]: 4 nM
- IC50 (U-937 [9]): 52 nM
- IC50 (MOLM-13 [12]): 28 nM
- Vd [13]: 2.6 L/kg
- half-life [14]: 4.1 h
- bioavailability [15]: 100%
- Vd [16]: 3.2 L/kg
- bioavailability [17]: 44%
- AUC at 192 h [19]: 28 µM·h
- IC50 (COLO 205): 55 nM
SMILES: C[C@H]1CC[C@H](n2c3cnccc3c3cnc(Nc4ccc5c(n4)CCN(C(=O)CO)C5)nc32)CC1
- IC50 [3]: 3830 nM
- Activity (U-937 [10]): 23.68%
- Activity (MOLM-13 [11]): 70.86%
- inhibition in vivo at 150 mg/kg (MOLM-13 [18]): 100%
- inhibition (Tumour): Active
- Activity (Mus musculus): Non-toxic
